From PubChem
Only some compounds are listed: those with a hit (about 5.6% of all), similar ones and a draw of the others.
CHOP UPR activ: activators of apoptotic arm of unfolded protein response (CHOP); activation, % at 10 µM; AID 449763; CHO-CHOP luciferase reporter, UPR activation, luminescence; percent of tunicamycin response over DMSO baseline; 330,000 tested, 0.34% active;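 active = at 10 µM dose, activation of 40% or more, normalized to positive control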;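 note: 100% = tunicamycin at 10 µg/mL and 0% = DMSO alone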
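assay system = CHO CHOP reporter cells | amount = 500 CHO-CHOP cells per well | buffer or medium = F12 with 10% FBS | incubation = 16-18 h cell attachment, then 6 h compound exposure, 37 °C | detection = luminescence read with Steady-Glo | read-out = percent activation relative to tunicamycin control | controls = tunicamycin high control, DMSO low control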
MPTP inh: inhibitors of mitochondrial permeability transition pore; isolated mouse mitochondria, Ca2+ swelling absorbance, 30 min; inhibition, % at 10 µM; 360,000 tested, 1.4% active;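 active = inhibition of 50% or more, scaled per plate between neutral and stimulator controls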;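 note: 0% = DMSO wells given calcium and 100% = 1 mM EGTA wells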
CHOP inhibitor: CHOP inhibition in unfolded protein response; CHO-K1 CHOP-promoter luciferase, tunicamycin-induced, 15-18 h; inhibition, % at 10 µM; 220,000 tested, 3.8% active;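 active = compounds that reduced the stress-induced luciferase reporter signal by more than about 70% of percent inhibition, limit read from the data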;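 note: 0% = tunicamycin plus vehicle and 100% = wells without tunicamycin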
NR3A LBD binder: modulators (binders) of human NR3A ligand-binding domain. NR3A LBD differential scanning fluorimetry, Tm shift; 0% = protein alone, 100% = glycine-bound protein. Tm shift relative to glycine control, % at 25 µM. 340,000 tested, 2.5% active. AID 1259313;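 active = melting temperature shift of at least 10% of the positive control shift, at one fixed dose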
UPR XBP1 act: activators of adaptive arm of unfolded protein response (XBP1); activation, % at 20 µM; AID 463104; CHO-XBP1 luciferase reporter, IRE1-XBP1 UPR activation, luminescence; percent of tunicamycin response, DMSO as zero; 330,000 tested, 0.33% active;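 active = versus positive control, 20 µM dose yields 30% or more activation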;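 note: 100% = tunicamycin at 10 µg/mL and 0% = DMSO only wells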
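Material: CHO-XBP1 cells stably carrying IRE1-XBP1-driven luciferase reporter | Medium: F12 with 10% serum | Compound dosing: 20 µM single concentration, DMSO 1% | Incubation: Overnight seeding at 37 °C, 6 h compound treatment at 37 °C | Detection: Steady-Glo luminescence read | Read-out basis: % activation of reporter signal versus tunicamycin and DMSO controls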
aDG glyco up: alpha-DG glycosylation activation | Pro5-aDG cells, alpha-DG glycosylation AlphaScreen (IIH6); 0% Pro5, 100% B10-LARGE cell signal | activation, % at 10 µM | 360,000 tested, 0.22% active | AID 624168;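 active = activation of at least 8% versus controls, or a plate z-score of at least 8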;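 note: Pro5 are CHO cells carrying HIG-tagged alpha-DG that lacks glycosylation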
UPR XBP1 confirm: adaptive UPR (XBP1) activation, confirmed | activation, % at 20 µM | CHO-XBP1 IRE1-XBP1 luciferase reporter, luminescence | 1,000 tested, 63% active | shares compounds with UPR XBP1 act;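 active = reporter signal at least 30% of the positive control's activation in two or more of four replicate wells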;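 note: plate controls were DMSO negative control for no effect and tunicamycin 10 µg/mL positive control for full effect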
* marks the source's active call; other numbers are inactive results; / = no result given.

SMILES | CHOP UPR activ | MPTP inh | CHOP inhibitor | NR3A LBD binder | UPR XBP1 act | aDG glyco up | UPR XBP1 confirm
COc1cc(/C=C2/C(=N)N3C=CSC3=NC2=O)ccc1OCCCOc1cc(C)ccc1C | -0.7 | 0.4 | 34.3 | 1.9 | 85.1* | 0.2 | 129.1*
O=C(OCC(=O)N1CCCC1)c1ccc(S(=O)(=O)Nc2ccccc2)cc1 | -0.7 | 0.8 | -8.4 | 0.1 | 1.1 | 0.0 | /
COc1ccc(OCCNC(=O)c2cccc(Oc3ccc(C(F)(F)F)cc3[N+](=O)[O-])c2)cc1 | -1.0 | 28.3 | 13.9 | -4.0 | -3.4 | 0.0 | /
COc1ccc(OC)c(C2CC(c3c(-c4ccccc4)c4cc(Cl)ccc4[nH]c3=O)=NN2S(C)(=O)=O)c1 (stereo not given) | 1.7 | -3.4 | -1.4 | -0.2 | 54.5* | 0.8 | 20.5
CCOC(=O)c1ccc(N2Cc3ccccc3C2=NC(=O)c2cccc([N+](=O)[O-])c2)cc1 | 16.4 | 2.7 | / | -3.0 | 56.1* | -0.3 | 5.3
COc1cccc(NC(=O)CN(C)C(=O)CSc2ccc3c(c2)OCCO3)c1 | 0.8 | -0.3 | / | 0.5 | -0.6 | 0.0 | /
CCC(C)n1c(NC(=O)c2ccccc2)c(C#N)c2nc3ccccc3nc21 (stereo not given) | -1.6 | 2.6 | / | 3.0 | 63.0* | 2.1 | -0.3
O=c1c(Cc2ccc(F)cc2)c(O)ccn1Cc1ccc(F)cc1 | -0.8 | -0.7 | 8.2 | 0.3 | 11.3 | 0.3 | /
CC(C)CNc1nnnc2c1sc1nc(N3CCOCC3)c3c(c12)CCCC3 | 1.5 | 1.3 | -4.2 | -1.4 | 54.7* | -0.1 | 31.2
COc1ccc(NC(=O)CN(C)C(=O)c2cc(CN3C(=O)c4ccccc4C3=O)ccc2OC)cc1 | -1.1 | -2.3 | / | -1.9 | 1.0 | -0.3 | /
CN(C)NC(=O)c1ccc([N+](=O)[O-])s1 | 0.8 | -1.1 | -3.1 | 2.4 | 13.7 | 0.1 | /
Cc1cc(SCC(=O)c2ccc(O)c(O)c2)n2nc(C)c(-c3ccccc3)c2n1 | 29.0 | 17.3 | 25.9 | 22.6* | 101.3* | 0.2 | 58.1*
Cc1ccc(C(=O)Nc2cc(S(=O)(=O)N3CCOCC3)ccc2N2CCCC2)cc1 | 0.7 | -3.0 | / | -0.2 | 35.4* | -0.1 | 37.7*
c1ccc(Oc2c3ccccc3nc3ccccc23)cc1 | 6.4 | / | -28.9 | -0.1 | 62.6* | / | 67.3*
COc1ccc(S(=O)(=O)NNC(=O)C23CC4CC(CC(C4)C2)C3)cc1[N+](=O)[O-] | -0.9 | 0.4 | / | 1.1 | -1.7 | -0.1 | /
O=C(CNC(=O)c1ccccc1F)NNC(=O)c1ccccc1O | 1.6 | 0.8 | / | -3.3 | -2.9 | -0.2 | /
O=C(Nc1ccc(Cl)cc1)N(CCCN1CCOCC1)Cc1cccs1 | 0.5 | 0.0 | 29.1 | -2.5 | 0.2 | 0.1 | /
Cc1ccc(NC(=O)c2c(C)nc3sc(C(=O)NC4CCCC4)c(N)c3c2-c2ccco2)c(C)c1 | 26.1 | 2.8 | 37.5 | 2.4 | 62.7* | -0.5 | 104.8*
O=C(N/N=C\c1ccc(F)cc1)c1cc(OCC(F)(F)F)ccc1OCC(F)(F)F | -3.6 | 13.0 | 42.1 | -7.9 | -3.1 | 0.0 | /
CN(C)CC/C=C1\c2ccc(F)cc2Sc2cc(F)c(Cl)cc21 | 1.7 | -6.6 | / | -6.4 | 86.0* | 0.9 | 122.2*
CC(C)c1nc(SCC(=O)Nc2ccc3c(c2)OCO3)n[nH]1 | -2.0 | -1.4 | 56.1 | -0.2 | 3.4 | -0.3 | /
Cc1ccc(C(C(=O)NCC2CCCO2)N(C(=O)c2snc(C(N)=O)c2N)c2ccccc2F)o1 (stereo not given) | -2.7 | -0.2 | / | 0.3 | -2.4 | 0.7 | /
Cc1nn(-c2ccccc2)c(C)c1/C=N/NC(=O)c1cc(C(C)(C)C)[nH]n1 | -0.7 | -0.5 | 4.0 | -1.1 | -0.9 | 0.3 | /
CCCCN(C(=O)CSCC(=O)Nc1ccc(C)cc1)c1c(N)n(CCCC)c(=O)[nH]c1=O | 0.9 | -1.1 | / | -1.6 | 0.1 | 0.5 | /
Cc1ccc(C(=O)N2N=C(c3ccc(Br)cc3)CC2c2ccccc2O)cc1 (stereo not given) | 5.4 | 2.5 | / | 5.0 | 39.6* | -0.2 | 40.9*
SMILES | CHOP UPR activ | MPTP inh | CHOP inhibitor | NR3A LBD binder | UPR XBP1 act | aDG glyco up | UPR XBP1 confirm
Cc1c(CCC(=O)N[C@@H](CC(C)C)C(=O)O)c(=O)oc2cc3oc4c(c3cc12)CCCC4 | -3.4 | 1.4 | / | -2.4 | -8.4 | 0.1 | /
O=C(CSc1nnc(Nc2ccccc2)s1)NN1C(=O)NC2(CCCCC2)C1=O | 3.0 | -0.4 | -21.9 | -9.1 | -2.0 | -0.2 | /
COc1ccc(/C=C/C(=O)NC(=S)NCCc2ccc(OC)c(OC)c2)cc1 | -0.7 | 0.9 | 88.2* | 9.0 | 69.3* | -0.3 | 1.1
COc1ccc(OC)c(-c2nnc3n2N=C(c2ccc(OC)c(OC)c2)CS3)c1 | -0.3 | -1.2 | / | -4.4 | 37.2* | -0.3 | 42.1*
O=C(CSc1nc2ccccc2c(=O)n1-c1ccccc1)N1CCc2ccccc21 | 2.2 | -3.1 | -24.8 | -1.9 | 35.9* | -0.3 | 42.0*
CCCCCC1CCC(c2ccc(/C(N)=N/O)cc2)CC1 (stereo not given) | 2.1 | 3.4 | 17.9 | 1.2 | 31.6* | 0.0 | 2.9
c1ccc(-c2cc(-c3nnc4n3N=C(c3ccc5ccccc5c3)CS4)[nH]n2)cc1 | 31.5 | 4.5 | -14.4 | 5.7 | 32.2* | 0.1 | 4.3
Cc1ccc(/C=C/C(=O)c2cc(Br)ccc2OC(=O)c2ccco2)cc1 | 3.1 | 3.6 | 21.0 | 2.4 | 54.1* | -0.3 | 107.8*
COc1ccc2nc(C)cc(N/N=C/c3cccc(OC)c3O)c2c1 | 11.4 | 1.8 | / | -1.2 | 9.8 | -0.4 | /
C[C@H]1[C@H](C)CC[C@]2(C(=O)O)CC[C@]3(C)C(=CC[C@@H]4[C@@]5(C)CC[C@H](O)C(C)(C)[C@@H]5CC[C@]43C)[C@H]12 | 1.2 | 1.2 | 72.5* | -0.5 | 39.0* | 0.1 | 18.3
CCCCC1CCC(C(=O)N(CC(C)C)c2c(N)n(CCCC)c(=O)[nH]c2=O)CC1 (stereo not given) | 32.0 | 0.3 | / | -0.3 | 39.2* | 0.2 | 37.9*
COc1ccc(C2CC(c3c(-c4ccccc4)c4cc(Cl)ccc4[nH]c3=O)=NN2S(C)(=O)=O)cc1 (stereo not given) | -0.6 | -0.4 | 70.0 | 0.9 | 49.9* | -0.1 | 139.9*
N=C1SCC(=O)N1c1ncc(Cc2ccc(F)cc2)s1 | 0.6 | 5.2 | -29.2 | -0.9 | 0.3 | 0.1 | /
O=C(N/N=C/c1cn(-c2ccccc2)nc1-c1cccs1)c1ccncc1 | 4.1 | 2.1 | 1.1 | -28.0 | 4.0 | 0.3 | /
Cc1ccc(-n2cc(CN(C)Cc3nccn3C)c(-c3ccc(F)cc3)n2)cc1 | 0.3 | -0.7 | 29.9 | -0.2 | 1.1 | 0.4 | /
